Data taken from ChEMBL document CHEMBL1138784, “Rational design, synthesis, and biological evaluation of bis(pyrimido[5,6,1-de]acridines) and bis(pyrazolo[3,4,5-kl]acridine-5-carboxamides) as new anticancer agents” (J Med Chem, 2004).

Assays:
Nucleic Acid [1] = experiment: Binding site preference is determined as the ratio of Poly (dA-dT)2 to Poly (dG-dC)2; type: nucleic-acid assay
Procedure, shortened: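 Ethidium displacement fluorometry at pH 7.0 (10 mM Na2HPO4, 10 mM NaH2PO4, 1 mM EDTA) with 1.26 μM ethidium bromide and 1 μM [poly(dA-dT)]2 or [poly(dG-dC)]2, 20 °C. Ex 546 nm, em 595 nm, drug added serially from a DMSO stock. Preference taken from the [AT]/[GC] ratio of C50 values, counted significant only below 0.7 or above 1.3.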

HT-29 = experiment: Cytotoxicity is determined as the concentration required to inhibit the growth of human colon adenocarcinoma (HT-29) cell line; type: functional, cell-based
Nucleic Acid [2] = experiment: Binding site preference is determined as the ratio of AT to GC
[3] = Cytotoxicity against human H460M cancer cell line was determined after 144 hr; type: functional, cell-based; settings: Cancer cell lines
Procedure, shortened: (§1)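 MTT colorimetric assay. Cells seeded by growth characteristics and preincubated 24 h, then exposed to drug for 1 h or 144 h at 37 °C, 5% CO2. H460M, MKN45 and PC-3 were grown in RPMI 1640 with 10% FCS. HCT116 was grown in D-MEM with 10% FBS and 2 mM glutamine.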

MKN-45 = experiment: Cytotoxicity against human MKN45 cancer cell line was determined after 144 hr; type: functional, cell-based; settings: MKN-45, 144 h; procedure, shortened: as §1
HCT-116 = experiment: Cytotoxicity against human HCT116 cancer cell line was determined after 144 hr; type: functional, cell-based; settings: HCT-116, 144 h; procedure, shortened: as §1
PC-3 = experiment: Cytotoxicity against human PC3 cancer cell line was determined after 144 hr; type: functional, cell-based; settings: PC-3, 144 h; procedure, shortened: as §1
LoVo = experiment: Cytotoxicity against human LoVo cancer cell line was determined after 144 hr; type: functional, cell-based
Procedure, shortened: (§2)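 MTT assay on doxorubicin-sensitive LoVo and resistant LoVo/Dx cells, 24 h preincubation, then 1 h or 144 h drug exposure at 37 °C, 5% CO2. IC50 in nM. Resistance index is IC50 on LoVo/Dx divided by IC50 on LoVo.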

[4] = Cytotoxicity against human LoVo cancer cell line was determined after 1 hr; type: cell-based; procedure, shortened: as §2
[5] = Cytotoxicity against human H460M cancer cell line was determined after 1 hr; type: cell-based; settings: Cancer cell lines; procedure, shortened: as §1
[6] = Cytotoxicity against human MKN45 cancer cell line was determined after 1 hr; type: cell-based; settings: Cancer cell lines; procedure, shortened: as §1
[7] = Cytotoxicity against human HCT116 cancer cell line was determined after 1 hr; type: cell-based; settings: HCT-116, 1 h; procedure, shortened: as §1
[8] = Cytotoxicity against human PC3 cancer cell line was determined after 1 hr; type: cell-based; settings: Cancer cell lines; procedure, shortened: as §1

| Structure (SMILES) | Binding site preference (Nucleic Acid [1]) | IC50 (HT-29) | also measured |
| --- | --- | --- | --- |
| COc1ccc2c(c1)c(=O)c1c(NCCN(C)C)ccc3c(=O)n(CCN(C)C)c(=O)n2c31 |  |  | Binding site preference (Nucleic Acid [2]): 0.22 |
| CN(C)CCn1c(=O)c2ccc(NCCCCCCNc3ccc4c(=O)n(CCN(C)C)c(=O)n5c6ccccc6c(=O)c3c45)c3c(=O)c4ccccc4n(c1=O)c23 | 30 | 0.043 µM |  |
| CN(C)CCn1c(=O)c2ccc(NCCN(C)CCN(C)CCNc3ccc4c(=O)n(CCN(C)C)c(=O)n5c6ccccc6c(=O)c3c45)c3c(=O)c4ccccc4n(c1=O)c23 | 84 | 0.39 µM |  |
| CN(C)CCNc1ccc2c(=O)n(CCN(C)C)c(=O)n3c4ccc(O)cc4c(=O)c1c23 |  |  | Binding site preference (Nucleic Acid [2]): 0.25 |
| CN(C)CCn1c(=O)c2ccc(NCCN(C)CCNc3ccc4c(=O)n(CCN(C)C)c(=O)n5c6ccccc6c(=O)c3c45)c3c(=O)c4ccccc4n(c1=O)c23 | 4.3 | 0.11 µM |  |
| CN(C)CCn1c(=O)c2ccc(NCCN(C)CCNc3ccc4c(=O)n(CCN(C)C)c(=O)n5c6ccc(O)cc6c(=O)c3c45)c3c(=O)c4cc(O)ccc4n(c1=O)c23 | 9.1 | 0.39 µM |  |
| COc1ccc2c(c1)-c1nn(CCN(C)C)c3ccc(C(=O)NCCN(C)C)c(c13)N2 | 1.6 |  |  |
| CN(C)CCNc1ccc2c(=O)n(CCN(C)C)c(=O)n3c4ccccc4c(=O)c1c23 |  |  | Binding site preference (Nucleic Acid [2]): 0.57 |
| CN(C)CCNC(=O)c1ccc2c3c(c4ccccc4nc13)NN2CCN(C)C | 3.4 |  |  |
| CN(C)CCn1c(=O)c2ccc(NCCCCCCCCCCCCNc3ccc4c(=O)n(CCN(C)C)c(=O)n5c6ccccc6c(=O)c3c45)c3c(=O)c4ccccc4n(c1=O)c23 | 12 | 3.5 µM |  |
| CN(C)CCn1c(=O)c2ccc(NCCCNc3ccc4c(=O)n(CCN(C)C)c(=O)n5c6ccccc6c(=O)c3c45)c3c(=O)c4ccccc4n(c1=O)c23 | 8.9 | 0.39 µM |  |
| CN(C)CCNC(=O)c1ccc(NCCCN(C)CCCNc2ccc(C(=O)NCCN(C)C)c3nc4ccccc4c(O)c23)c2c(O)c3ccccc3nc12 |  | 0.00043 µM |  |
| COc1cc2c(=O)c3c(NCCCN(C)CCCNc4ccc5c(=O)n(CCN(C)C)c(=O)n6c7cc(OC)c(OC)cc7c(=O)c4c56)ccc4c(=O)n(CCN(C)C)c(=O)n(c2cc1OC)c43 | 4.6 | 0.25 µM |  |
| COc1cc2c(=O)c3c(NCCN(C)C)ccc4c(=O)n(CCN(C)C)c(=O)n(c2cc1OC)c43 |  |  | Binding site preference (Nucleic Acid [2]): 0.12 |
| CN(C)CCNc1ccc(C(=O)NCCCN(C)CCCNC(=O)c2ccc(NCCN(C)C)c3c(=O)c4ccccc4[nH]c23)c2[nH]c3ccccc3c(=O)c12 | 10 | 0.057 µM |  |
| CN(C)CCn1c(=O)c2ccc(NCCCCCCCCNc3ccc4c(=O)n(CCN(C)C)c(=O)n5c6ccccc6c(=O)c3c45)c3c(=O)c4ccccc4n(c1=O)c23 | 41 | 0.36 µM |  |
| CN(C)CCNc1ccc2c(=O)n(CCN(C)C)c(=O)n3c4ccc([N+](=O)[O-])cc4c(=O)c1c23 |  |  | Binding site preference (Nucleic Acid [2]): 0.12 |
| COc1ccc2c(c1)c(=O)c1c(NCCN(C)CCNc3ccc4c(=O)n(CCN(C)C)c(=O)n5c6ccc(OC)cc6c(=O)c3c45)ccc3c(=O)n(CCN(C)C)c(=O)n2c31 |  | 0.72 µM |  |
| CN(C)CCNC(=O)c1ccc(NCCCN(C)CCCNc2ccc(C(=O)NCCN(C)C)c3nc4ccc([N+](=O)[O-])cc4c(O)c23)c2c(O)c3cc([N+](=O)[O-])ccc3nc12 |  | < 0.0001 µM |  |
| O=C1c2c(O)ccc(O)c2C(=O)c2c(NCCNCCO)ccc(NCCNCCO)c21 [MITOXANTRONE] |  |  | IC50 [3]: 0.00075 µM; IC50 (MKN-45): 0.012 µM; IC50 (HCT-116): 0.0058 µM; IC50 (PC-3): 0.007 µM; IC50 (LoVo): 0.0033 µM; IC50 [4]: 0.012 µM; IC50 [5]: 0.00085 µM; IC50 [6]: 0.0068 µM; IC50 [7]: 0.11 µM; IC50 [8]: 0.075 µM |

The next lines start with results.

| Binding site preference (Nucleic Acid [1]) | Structure (SMILES) | IC50 (HT-29) | also measured |
| --- | --- | --- | --- |
| 2.5 | COc1ccc2nc3c(C(=O)NCCCN(C)CCCNC(=O)c4ccc(NCCN(C)C)c5c(O)c6cc(OC)ccc6nc45)ccc(NCCN(C)C)c3c(O)c2c1 | 0.002 µM |  |
| 1.9 | COc1ccc2nc3c(C(=O)NCCN(C)C)ccc(NCCCN(C)CCCNc4ccc(C(=O)NCCN(C)C)c5nc6ccc(OC)cc6c(O)c45)c3c(O)c2c1 | 0.039 µM |  |
| 2.8 | COc1ccc2c(c1)-c1nn(CCN(C)C)c3ccc(C(=O)NCCN(C)CCNC(=O)c4ccc5c6c(c7cc(OC)ccc7nc46)NN5CCN(C)C)c(c13)N2 | 0.15 µM |  |
| 1.6 | CN(C)CCNc1ccc(C(=O)NCCCN(C)CCCNC(=O)c2ccc(NCCN(C)C)c3c(O)c4cc(O)ccc4nc23)c2nc3ccc(O)cc3c(O)c12 | 0.8 µM |  |
| 5.1 | CN(C)CCNC(=O)c1ccc2c3c(c4cc(O)ccc4nc13)NN2CCN(C)C |  |  |
| 2.8 | CN(C)CCN1Nc2c3cc(O)ccc3nc3c(C(=O)NCCN(C)CCNC(=O)c4ccc5c6c(c7cc(O)ccc7nc46)NN5CCN(C)C)ccc1c23 | > 10 µM |  |
| 1.3 | CN(C)CCN1Nc2c3cc(O)ccc3nc3c(C(=O)NCCCN(C)CCCNC(=O)c4ccc5c6c(c7cc(O)ccc7nc46)NN5CCN(C)C)ccc1c23 | 0.78 µM |  |
| 1.8 | CN(C)CCNC(=O)c1ccc(NCCCN(C)CCCNc2ccc(C(=O)NCCN(C)C)c3nc4ccc(O)cc4c(O)c23)c2c(O)c3cc(O)ccc3nc12 | 6.9 µM |  |
| 4.3 | CN(C)CCN1Nc2c3ccccc3nc3c(C(=O)NCCN(C)CCNC(=O)c4ccc5c6c(c7ccccc7nc46)NN5CCN(C)C)ccc1c23 | 0.36 µM |  |
